Assay results: ChEMBL document CHEMBL3232847, “Discovery of 6-phenylpyrimido[4,5-b][1,4]oxazines as potent and selective acyl CoA:diacylglycerol acyltransferase 1 (DGAT1) inhibitors with in vivo efficacy in rodents” (J Med Chem, 2014); call rule not given here
One block for each molecule: values may come before it.

Tests used:
[1] = Clearance in Sprague-Dawley rat at 1 mg/kg, iv; assay type: ADME, organism-based; set-up: dose 1 mg/kg, route intravenous; details: in vivo
[2] = biological target: T1, Diacylglycerol O-acyltransferase 1 (Homo sapiens, UniProt O75907); experiment: Inhibition of human liver flag-tagged DGAT1 expressed in baculovirus infected insect cells after 2 hrs by SPA
T1 sequence (O75907 whole entry): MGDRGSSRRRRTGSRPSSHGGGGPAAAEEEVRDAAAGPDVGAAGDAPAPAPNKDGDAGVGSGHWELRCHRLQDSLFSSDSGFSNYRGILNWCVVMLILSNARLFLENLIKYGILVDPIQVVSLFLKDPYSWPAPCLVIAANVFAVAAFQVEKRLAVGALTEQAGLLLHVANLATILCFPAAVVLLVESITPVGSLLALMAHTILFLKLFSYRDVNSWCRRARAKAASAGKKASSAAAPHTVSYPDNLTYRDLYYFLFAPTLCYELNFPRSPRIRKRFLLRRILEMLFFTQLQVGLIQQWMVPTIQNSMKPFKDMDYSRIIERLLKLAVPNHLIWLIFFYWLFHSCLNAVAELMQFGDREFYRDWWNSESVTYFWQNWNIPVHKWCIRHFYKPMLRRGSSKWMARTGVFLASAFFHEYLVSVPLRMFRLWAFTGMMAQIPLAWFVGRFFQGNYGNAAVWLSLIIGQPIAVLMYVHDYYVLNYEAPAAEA

[3] = system: Rattus norvegicus; experiment: Toxicity in Sprague-Dawley rat assessed as elevation of plasma ALT level at 50 mg/kg, iv administered as single dose; assay type: organism-based; set-up: dose 50 mg/kg, route intravenous; details: in vivo
[4] = system: Rattus norvegicus; experiment: Toxicity in Sprague-Dawley rat assessed as elevation of plasma AST level at 50 mg/kg, iv administered as single dose; assay type: organism-based; set-up: dose 50 mg/kg, route intravenous; details: in vivo
[5] = biological target: T2, Cytochrome P450 1A2 (Homo sapiens, UniProt P05177); experiment: Inhibition of CYP1A2 (unknown origin) at 10 uM; assay type: ADME
T2 sequence (P05177 whole entry): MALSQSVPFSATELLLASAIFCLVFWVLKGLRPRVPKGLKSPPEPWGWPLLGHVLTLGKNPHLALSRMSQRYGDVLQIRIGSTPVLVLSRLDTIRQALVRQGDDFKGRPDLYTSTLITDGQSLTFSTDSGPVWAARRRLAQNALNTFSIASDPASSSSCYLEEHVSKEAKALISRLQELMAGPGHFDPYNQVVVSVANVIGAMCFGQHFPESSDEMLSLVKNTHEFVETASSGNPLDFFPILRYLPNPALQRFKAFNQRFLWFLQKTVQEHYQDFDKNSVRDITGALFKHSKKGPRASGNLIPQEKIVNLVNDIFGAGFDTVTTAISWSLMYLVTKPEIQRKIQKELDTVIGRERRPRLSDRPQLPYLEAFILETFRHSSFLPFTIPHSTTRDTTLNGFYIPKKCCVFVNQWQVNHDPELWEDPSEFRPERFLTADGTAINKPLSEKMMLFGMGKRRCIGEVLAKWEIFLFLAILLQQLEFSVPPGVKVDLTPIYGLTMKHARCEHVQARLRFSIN

[6] = biological target: Cytochrome P450 2D6 (Homo sapiens, UniProt P10635); experiment: Inhibition of CYP2D6 (unknown origin) at 10 uM; assay type: ADME
Chain of Cytochrome P450 2D6 (P10635 whole entry): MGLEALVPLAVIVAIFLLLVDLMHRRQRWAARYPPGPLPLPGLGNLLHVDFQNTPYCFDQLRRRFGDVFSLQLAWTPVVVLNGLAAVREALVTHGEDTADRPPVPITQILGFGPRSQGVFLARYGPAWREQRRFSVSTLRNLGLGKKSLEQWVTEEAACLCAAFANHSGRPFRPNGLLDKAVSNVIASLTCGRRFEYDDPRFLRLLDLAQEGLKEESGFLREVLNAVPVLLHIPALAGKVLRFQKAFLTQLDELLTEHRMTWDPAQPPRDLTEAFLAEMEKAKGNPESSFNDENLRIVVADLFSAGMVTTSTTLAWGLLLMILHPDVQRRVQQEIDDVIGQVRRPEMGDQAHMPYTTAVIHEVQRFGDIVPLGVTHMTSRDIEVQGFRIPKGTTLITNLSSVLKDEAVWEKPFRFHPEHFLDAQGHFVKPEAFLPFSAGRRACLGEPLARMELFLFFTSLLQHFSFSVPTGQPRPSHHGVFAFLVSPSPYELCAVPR

[7] = biological target: Cytochrome P450 2C9 (Homo sapiens, UniProt P11712); experiment: Inhibition of CYP2C9 (unknown origin) at 10 uM; assay type: ADME
Chain of Cytochrome P450 2C9 (P11712 whole entry): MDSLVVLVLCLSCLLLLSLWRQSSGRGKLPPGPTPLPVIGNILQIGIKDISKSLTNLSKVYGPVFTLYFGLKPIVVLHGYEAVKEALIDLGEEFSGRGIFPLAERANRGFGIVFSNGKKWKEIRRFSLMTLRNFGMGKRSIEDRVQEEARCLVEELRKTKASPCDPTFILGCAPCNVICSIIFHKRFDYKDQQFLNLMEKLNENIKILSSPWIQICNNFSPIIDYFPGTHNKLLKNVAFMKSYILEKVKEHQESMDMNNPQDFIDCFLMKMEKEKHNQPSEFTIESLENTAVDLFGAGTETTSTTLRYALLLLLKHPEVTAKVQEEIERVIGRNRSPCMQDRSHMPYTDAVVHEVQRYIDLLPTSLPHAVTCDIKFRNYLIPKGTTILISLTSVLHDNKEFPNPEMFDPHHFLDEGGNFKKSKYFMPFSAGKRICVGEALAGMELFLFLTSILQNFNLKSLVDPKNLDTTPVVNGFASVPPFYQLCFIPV

[8] = biological target: Cytochrome P450 3A4 (Homo sapiens, UniProt P08684); experiment: Inhibition of CYP3A4 (unknown origin) at 10 uM; assay type: ADME
Chain of Cytochrome P450 3A4 (P08684 whole entry): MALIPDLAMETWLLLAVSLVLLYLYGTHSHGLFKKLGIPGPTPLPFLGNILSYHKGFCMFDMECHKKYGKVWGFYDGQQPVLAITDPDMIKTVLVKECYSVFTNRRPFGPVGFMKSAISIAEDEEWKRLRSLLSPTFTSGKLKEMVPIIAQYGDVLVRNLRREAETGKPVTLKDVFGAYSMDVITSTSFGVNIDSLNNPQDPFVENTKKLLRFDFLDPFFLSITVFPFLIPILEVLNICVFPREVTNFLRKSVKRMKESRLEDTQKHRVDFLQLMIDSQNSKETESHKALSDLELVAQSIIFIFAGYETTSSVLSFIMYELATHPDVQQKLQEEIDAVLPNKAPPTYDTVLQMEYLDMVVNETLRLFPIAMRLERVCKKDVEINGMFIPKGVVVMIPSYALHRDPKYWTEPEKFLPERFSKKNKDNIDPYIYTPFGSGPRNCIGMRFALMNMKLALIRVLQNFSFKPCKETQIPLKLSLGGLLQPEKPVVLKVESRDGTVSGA

[9] = system: Rattus norvegicus; experiment: Toxicity in Sprague-Dawley rat assessed as sebaceous gland atrophy at 100 to 500 mg/kg, po by 28-day multiple-dose toxicity study; assay type: organism-based; set-up: dose 100-500 mg/kg, route oral; details: in vivo
Outline: (§1)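 Sprague−Dawley rats were dosed po at 100 and 500 mg kg−1 day−1 for 28 days. Clinical pathology was assessed for treatment-related changes, including sebaceous gland atrophy.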

[10] = system: Rattus norvegicus; experiment: Toxicity in Sprague-Dawley rat assessed as clinical pathology parameters at 100 to 500 mg/kg, po by 28-day multiple-dose toxicity study; assay type: organism-based; set-up: dose 100-500 mg/kg, route oral; details: in vivo; outline: as §1
[11] = system: Salmonella typhimurium; experiment: Genotoxicity in Salmonella typhimurium; assay type: toxicity, organism-based; details: salmonella enterica subsp. enterica serovar typhimurium
[12] = system: Cynomolgus monkey; experiment: Toxicity in cynomolgus monkey assessed as QTc interval prolongation at 1 mg/kg/day, po by 28-day multiple-dose toxicity study relative to control; assay type: organism-based, Macaca fascicularis; set-up: route oral; details: in vivo
Outline: (§2)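 Cynomolgus monkeys were dosed po at 1, 10 and 100 mg kg−1 day−1 for 28 days. Plasma ALT and AST were measured and QTc intervals were recorded, with eight monkeys in the 100 mg/kg group.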

[13] = system: Cynomolgus monkey; experiment: Toxicity in cynomolgus monkey assessed as QTc interval prolongation at 10 mg/kg/day, po by 28-day multiple-dose toxicity study relative to control; assay type: organism-based, Macaca fascicularis; set-up: route oral; details: in vivo; outline: as §2
[14] = system: CHL (Chinese hamster lung cells); experiment: Toxicity in CHL cells assessed as chromosomal aberration

Structure (SMILES): CC1(C)Oc2ncnc(N)c2C=C1c1ccc([C@H]2CC[C@H](CC(=O)O)CC2)cc1
clearance [1]: 23.3 mL/min/kg

Structure (SMILES): CC1(C)Oc2nc(O)nc(N)c2N=C1c1ccc([C@H]2CC[C@H](CC(=O)O)CC2)cc1
Activity [3]: Toxic
Activity [4]: Toxic

Structure (SMILES): Nc1cccc2c1N=C(c1ccc(Br)cc1)CO2
IC50 [2]: > 10 µM

Structure (SMILES): Cc1nc(N)c2c(n1)OC(C)(C)C(c1ccc([C@H]3CC[C@H](CC(=O)O)CC3)cc1)=N2
inhibition (INH) [5]: Not Active
inhibition (INH) [6]: Not Active
inhibition (INH) [7]: Not Active
inhibition (INH) [8]: Not Active
Activity [9]: Toxic
Activity [10]: Non-toxic
Activity [11]: Non-toxic
Activity [12]: Non-toxic
Activity [13]: Non-toxic
clearance [1]: 3.5 mL/min/kg
Activity [14]: Toxic

Structure (SMILES): CC1(C)Oc2nc(C(F)(F)F)nc(N)c2N=C1c1ccc([C@H]2CC[C@H](CC(=O)O)CC2)cc1
clearance [1]: 1.33 mL/min/kg

Structure (SMILES): CC1(C)Oc2ncnc(N)c2C=C1c1ccc2c(c1)CC[C@]21CC[C@@H](CC(=O)O)CC1
clearance [1]: 21.7 mL/min/kg

Results, then the molecule that gave them:

IC50 [2]: > 10 µM
Structure (SMILES): Nc1nc(O)nc2c1N=C(c1ccc(Br)cc1)CO2

IC50 [2]: > 10 µM
Structure (SMILES): CN(C)c1ncnc2c1N=C(c1ccc(Br)cc1)CO2

IC50 [2]: > 10 µM
Structure (SMILES): Nc1nc(N)c2c(n1)OCC(c1ccc(Br)cc1)=N2

IC50 [2]: > 10 µM
Structure (SMILES): CN(C)c1nc(N)c2c(n1)OCC(c1ccc(Br)cc1)=N2

IC50 [2]: > 10 µM
Structure (SMILES): CNc1ncnc2c1N=C(c1ccc(Br)cc1)CO2
